# According to ChEMBL document CHEMBL4814039, “Identification of non-covalent SARS-CoV-2 main protease inhibitors by a virtual screen of commercially available drug-like compounds” (Bioorg Med Chem Lett, 2021):
# Target: Replicase polyprotein 1ab (Severe acute respiratory syndrome coronavirus 2) (UniProt P0DTD1)
# Assay: Inhibition of SARS-CoV-2 main protease at 50 uM using Dabcy1-KTSAVLQSGFRKM-E-Edans-NH2 as substrate incubated for 10 mins followed by substrate addition by FRET assay relative to control
# In short: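 Mpro, 0.5 µM final, in pH 7.3 buffer (20 mM Tris-HCl, 100 mM NaCl, 1 mM EDTA, 1 mM DTT) preincubated with compound (50 µM final, from DMSO stock) at 37 °C for 10 min. Reaction started with FRET substrate solution at 20 µM. Read ex 360/em 460 nm. Inhibition is from the initial linear ΔRFU/s versus a DMSO-only control. Triplicate, mean ± SD.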
row,SMILES,inhibition [%]
1,O=C1C[C@H](c2ccc(Cl)cc2)N2N=C(N3C(=O)[C@H]4CCCC[C@H]4C3=O)NC2=N1,8.84
2,O=C(c1ccc2ccccc2n1)N1CCc2c(nc(-c3ccccc3)[nH]c2=O)C1,1.16
3,CC(=O)N1N=C(c2cc(-c3ccccc3)nc3ccccc23)O[C@H]1c1ccccc1,14.3
4,Cn1c2ccccc2c2cc([C@@H]3N[C@H](C(=O)O)Cc4c3[nH]c3ccccc43)ccc21,6.54
5,O=C(NCc1ccc2c(c1)OCO2)c1ccc2nc3[nH]c4ccccc4c3nc2c1,35.6
6,Cc1ccc(-n2nc(C)c3c(C)cc(OCc4ccc5nonc5c4)nc32)cc1,5.26
7,O=C(c1cc2nccc(-c3ccc4ccccc4c3)n2n1)N1CCN2CCC[C@H]2C1,9.38
8,Fc1ccc([C@H]2Oc3ccccc3[C@H]3CC(c4ccc5c(c4)OCO5)=NN32)cc1,6.87
9,Cc1cc(C)nc(-n2nc(C)c3c2NC(=O)C[C@@H]3c2ccc3ccccc3c2)n1,7.54
10,Cn1c2ccccc2c(=O)c2c1nc(Cc1ccccc1)n1c3ccccc3nc21,7.42
11,Cc1cccc2cc(-c3c4cn[nH]c4nc4c3oc3c(O)c(O)ccc34)c(=O)[nH]c12,76.6
12,CC1=NN(c2ccc3ccccc3c2)C(=O)/C1=C1/C(=O)Nc2ccc(Cl)cc21,16.6
13,Cc1ccc2c(c1)NC1(CCN(C(=O)Cc3ccc(F)cc3)CC1)c1cccn1-2,6.29
14,Cc1cccc2[nH]c([C@H]3CCCN(C(=O)c4nc5ccccn5c4F)C3)nc12,11.1
15,O=C(CN1C(=O)c2ccccc2N2C(=O)c3ccccc3[C@H]12)Nc1cccc(O)c1,5.21
16,O=c1oc2ccccc2c(O)c1[C@H]1c2ncccc2-c2c1c(=O)oc1ccccc21,8.23
17,Cc1cccc(Nc2nc(C(=O)N3CCc4ccccc43)nc3ccccc23)c1,45.7
